CHRM4 agonist: human M4 muscarinic receptor agonists, primary screen, CHO-K1 cells, Fluo-8 calcium fluorescence | CHO-K1 hM4/Gqi5; vehicle 0%, full acetylcholine response 100% | activation, % at 3 µM | actives 0.14% (n = 360,000) | AID 624127, 2012;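 active means activation above the run mean over all test wells plus 3 SD, cut at about 32% in these data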;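 further: peak over basal fluorescence ratio per well then scaled between controls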
CHRM5 agonist: human M5 muscarinic receptor agonists, primary screen, CHO-K1 cells, Fluo-8 calcium fluorescence; activation, % at 3 µM; Muscarinic acetylcholine receptor M5 (Homo sapiens), P08912; CHO-K1 hM5 cells; 0% DMSO wells, 100% maximal acetylcholine response; actives 0.19% (n = 360,000);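 active means activation above the run's mean over test compounds plus 3 SD, cut at about 23% in these data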;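 further: signal is peak over basal fluorescence ratio across the kinetic read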
Target sequence (P08912 whole entry, looked up): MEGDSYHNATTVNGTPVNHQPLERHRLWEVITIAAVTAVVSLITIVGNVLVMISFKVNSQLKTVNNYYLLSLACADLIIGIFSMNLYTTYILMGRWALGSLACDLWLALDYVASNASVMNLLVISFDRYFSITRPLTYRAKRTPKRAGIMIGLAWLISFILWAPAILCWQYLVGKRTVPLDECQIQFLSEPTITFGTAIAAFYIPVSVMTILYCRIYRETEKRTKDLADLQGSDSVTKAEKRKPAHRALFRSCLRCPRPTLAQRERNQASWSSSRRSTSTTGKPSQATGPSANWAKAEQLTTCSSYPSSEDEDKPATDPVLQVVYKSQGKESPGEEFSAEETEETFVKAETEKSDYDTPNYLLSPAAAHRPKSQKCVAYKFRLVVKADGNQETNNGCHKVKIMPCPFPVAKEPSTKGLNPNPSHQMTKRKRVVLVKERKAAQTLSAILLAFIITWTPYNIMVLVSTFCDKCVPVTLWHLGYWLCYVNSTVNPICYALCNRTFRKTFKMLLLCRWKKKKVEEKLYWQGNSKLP
CHRM5 PAM: human M5 muscarinic receptor positive allosteric modulators, primary screen, CHO-K1 cells, Fluo-8 calcium fluorescence; CHO-K1 hM5, ACh EC20 PAM; 0% = ACh EC20, 100% = ACh EC100; actives 0.3% (n = 360,000); Muscarinic acetylcholine receptor M5 (Homo sapiens), P08912; activation, % at 3 µM;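 active means activation above the run cutoff, the mean activation of all test compounds plus 3 SD, cut at about 18% in these data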
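Assay system: CHO-K1 hM5 cells. Also added: acetylcholine at EC20 concentration, added after compound. Dosing: 3 µM, single dose. Times: compound preincubation 140 s before EC20 acetylcholine addition. Signal: Fluo-8 calcium fluorescence. Measure: % activation relative to EC20 and EC100 ACh responses. Repeats: singlicate, one well per test compound.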
M4 antag: human M4 muscarinic receptor antagonists, primary screen, CHO cells, Fluo-8 calcium fluorescence. actives 0.73% (n = 360,000). inhibition, % at 3 µM. Muscarinic acetylcholine receptor M4 (Homo sapiens), P08173. CHO-hM4 cells, ACh EC80. AID 624125, 2012;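 active means inhibition above its plate's cutoff, the mean inhibition of sample wells plus 3 SD, cut at about 27% in these data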
CHRM4 PAM: human M4 muscarinic receptor positive allosteric modulators, primary screen, CHO-K1 cells, Fluo-8 calcium fluorescence. activation, % at 3 µM. actives 0.4% (n = 360,000). Muscarinic acetylcholine receptor M4 (Homo sapiens), P08173. CHO-K1 hM4/Gqi5, ACh EC20; 0% = ACh EC20, 100% = maximal ACh;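 active means activation above its plate's cutoff, the mean activation of sample wells plus 3 SD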
CHRM5 antagonist: human M5 muscarinic receptor antagonists, primary screen, CHO cells, Fluo-8 calcium fluorescence; Muscarinic acetylcholine receptor M5 (Homo sapiens), P08912; CHO-hM5 cells, ACh EC80; inhibition, % at 3 µM; actives 0.59% (n = 360,000); AID 624040, 2012;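 active means inhibition above a per-plate cutoff, the mean of that plate's test compounds plus 3 SD, cut at about 27% in these data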
Each line names hits and unclear results; the compound was inactive in the other large screens. This is a sample that favours compounds with a hit; in the whole collection about 1.8% have one here.

CN1CCN(CC(O)(c2ccc(Cl)cc2)c2ccc(Cl)cc2)CC1	CHRM5 antagonist 36
COC(=O)Cn1c(=O)n(CCc2ccccc2)c(=O)c2c3c(sc21)CCCC3	M4 antag 30
COc1cc(/C=C/C(O)=C/C(=O)/C=C/c2ccc(O)cc2)ccc1O	CHRM4 agonist 50, CHRM5 agonist 48, M4 antag 27, CHRM5 antagonist 41
OC[C@@H]1CN(Cc2ccco2)C[C@H](n2cnc3c(NC4CC4)ncnc32)O1	none
CN(CC(=O)Nc1cccc(S(=O)(=O)NC2=NCCC2)c1)Cc1cccc(F)c1	none
O=C1N[C@@H](c2ccccc2)COC(=O)[C@H](Cc2ccc(F)cc2)CC/C=C/C[C@H]1CC(=O)N(CCO)Cc1ccccc1	none
CCNC(=O)N(C)c1c(CC)nc2ccc(C(=O)Nc3cccc(OCC(=O)N(C)C)c3)cn12	none
CN(C)CC(c1ccccc1)c1ccccc1	none
O=C(N/N=C/c1ccco1)c1cc([N+](=O)[O-])cc([N+](=O)[O-])c1	none
c1ccc(CN2CCN(C(c3ccccc3)c3ccccc3)CC2)cc1	none
O=C(Nc1ccc(S(=O)(=O)N2CCCCC2)cc1)C1CCCO1 (stereo unspecified)	none
Cc1ccc(C2(C)NC(=O)N(CC(=O)N3CCc4ccccc43)C2=O)cc1 (stereo unspecified)	none
O=C1CCC[C@@H]2C=C[C@H](c3ccc(Br)cc3)[C@H]3CCN1[C@@H]32	none
O=[N+]([O-])c1ccc(C2=NN(c3ccccc3)C(c3ccco3)C2)cc1 (stereo unspecified)	CHRM4 agonist 41, CHRM5 agonist 214, M4 antag 37, CHRM5 antagonist 77
O=C1CCCCC1(O)Cc1ccc2c(c1)OCO2 (stereo unspecified)	none
COc1ccc(C2CC(c3ccc(Cl)cc3)=NN2C(C)=O)cc1 (stereo unspecified)	CHRM5 PAM 43, CHRM5 antagonist 31
COc1ccc(/C=C(/C#N)C(=O)Nc2cc(C)ccc2C)cc1C(=O)O	CHRM4 PAM 29
O=C(Cn1cnc2ccccc2c1=O)c1ccc(OC(F)F)cc1	none
CCOC(=O)C1CCN(S(=O)(=O)c2ccc3[nH]c(=O)ccc3c2)CC1	none
O=C1NC[C@@H](CCCCN2C[C@H](Cc3ccc(O)cc3)N(CCc3ccc(O)cc3)C(=O)C2=O)N(CCc2ccccc2)C1=O	none
COc1ccc(/C=N/NC(=O)c2ccoc2C)cc1O	CHRM4 PAM 32
CCOC(=O)[C@H]1[C@H]2COc3ccccc3[C@@H]2N2C(=O)CNC(=O)[C@@]12C	none
O=C(NC(=S)N1CCCC1)c1ccc(Cl)cc1Cl	none
Cc1c(CC(=O)NCCCC(=O)O)c(=O)oc2cc3oc4c(c3cc12)CCCC4	none
CC(Oc1ccccc1)C(=O)Nc1ccc(C(N)=O)cc1 (stereo unspecified)	none
CCc1cc(C(=O)NCC(C)(C)N2CCOCC2)sc1C	none
Cc1onc(-c2ccccc2)c1C(=O)NNC(=S)NC(=O)c1ccc(Br)cc1	CHRM4 agonist 61, CHRM5 agonist 35
CC1=NN(c2ccccc2)C(=O)/C1=C\C=C1/N(C)c2ccccc2C1(C)C	CHRM5 agonist 36
CC1CCc2c(sc(/N=C/N(C)C)c2C#N)C1 (stereo unspecified)	CHRM5 PAM 20
Cc1ccc(NC(=O)c2cc(S(=O)(=O)N3CCCCC3)ccc2N2CCOCC2)c(C)c1	none
Cc1c(CN2CCC(CO)(CCOc3ccccc3)CC2)[nH]c2c(Cl)cccc12	M4 antag 29
Cc1ccc(-c2noc(-c3ccno3)n2)cc1	CHRM4 PAM 31
O=C(Nc1ccccc1N1CCOCC1)c1ccccc1NS(=O)(=O)c1ccc(F)cc1	none

Screening results from PubChem BioAssay.
